Test results published in ChEMBL document CHEMBL1926607 (J Med Chem, 2011).
pEC50: −log10 of the molar value.

Columns and labels:
[1] = Neuroprotective activity in Wistar rat hippocampi primary neuronal cells assessed as protection against serum-deprivation induced cell death at 0.1 uM after 24 hrs by MTT assay; type: functional, Hippocampus, Primary neuron
Summary of the method: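 Mixed neuron-glia cultures from E18 Wistar rat hippocampi (Neurobasal plus 10% FCS), used at 11 days in vitro. Medium replaced by saline to withdraw serum; cells held 24 h with compound. Cell survival measured by MTT reduction, expressed as % protection.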

[2] = Neuroprotective activity in Wistar rat hippocampi primary neuronal cells assessed as protection against oxygen-glucose deprivation induced cell death at 0.1 uM after 18 hrs by MTT assay; type: functional, Hippocampus, Primary neuron
Rattus norvegicus [3] = experiment: Neuroprotective activity against permanent middle cerebral artery occlusion-induced focal ischemia in Sprague-Dawley rat assessed as decrease in total cerebral infract volume at 40 ug/kg/h, iv administered 1 hr before ischemia and 1 hr after ischemia measured after 24 hrs (reference value: 546 +/- 51 mm3); type: functional
Rattus norvegicus [4] = experiment: Neuroprotective activity in permanent middle cerebral artery occlusion-induced ischemic in Sprague-Dawley rat assessed as decrease in cortical infract volume at 40 ug/kg/h, iv administered 1 hr before ischemia and 1 hr after ischemia measured after 24 hrs (reference value: 399 +/- 38 mm3); type: functional
Rattus norvegicus [5] = experiment: Neuroprotective activity in permanent middle cerebral artery occlusion-induced ischemic in Sprague-Dawley rat assessed as decrease in sub-cortical infract volume at 40 ug/kg/h, iv administered 1 hr before ischemia and 1 hr after ischemia measured after 24 hrs (reference value: 147 +/- 23 mm3); type: functional
[6] = target: T1, 5-hydroxytryptamine receptor 1A (Homo sapiens, UniProt P08908); experiment: Agonist activity at human 5HT1A receptor expressed in human HeLa cells assessed as inhibition of forskolin-stimulated cAMP production […] measured after 2 hrs by RIA; type: functional, cell-based
T1 sequence (P08908 whole entry): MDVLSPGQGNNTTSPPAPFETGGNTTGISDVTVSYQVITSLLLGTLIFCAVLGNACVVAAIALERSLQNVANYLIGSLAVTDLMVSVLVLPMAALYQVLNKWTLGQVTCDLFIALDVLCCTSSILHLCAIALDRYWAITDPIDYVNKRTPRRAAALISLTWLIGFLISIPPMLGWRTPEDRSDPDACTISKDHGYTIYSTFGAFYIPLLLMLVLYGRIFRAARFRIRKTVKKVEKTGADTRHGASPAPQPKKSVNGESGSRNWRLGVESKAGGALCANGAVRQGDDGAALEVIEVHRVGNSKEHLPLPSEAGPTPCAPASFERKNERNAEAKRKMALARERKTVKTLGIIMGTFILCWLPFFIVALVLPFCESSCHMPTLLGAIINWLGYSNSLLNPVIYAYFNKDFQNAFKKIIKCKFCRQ
Summary of the method: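 HeLa cells stably expressing the h5-HT1AR, grown in DMEM with 2 mM glutamine, 1 mM pyruvate and 10% heat-inactivated FCS, and used after 2–3 days at about 7.5 × 10^4 cells/well. After a PBS wash, cells were incubated 10 min in PBS with 0.5 mM isobutylmethylxanthine and 10 μM forskolin, with or without compound. The reaction was stopped with ice-cold ethanol, extracted 2 h and lyophilized; cAMP was measured by RIA.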

[7] = target: T2, 5-hydroxytryptamine receptor 1A (Homo sapiens) (UniProt P08908); experiment: Agonist activity at human 5HT1A receptor expressed in human HeLa cells assessed as inhibition of forskolin-stimulated cAMP production pretreated 20 mins before forskolin challenge measured after 2 hrs by RIA relative to control; type: functional, cell-based
T2 sequence (whole entry): T1 sequence (P08908 whole entry)

Mus musculus = experiment: Antihypothermic activity in ip dosed Swiss mouse assessed as inhibition of 8-OH-DPAT-induced hypothermia administered 30 mins before 8-OH-DPAT challenge measured after 15 to 60 mins; type: functional; details: read-out: MED
Summary of the method: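 Male Swiss mice (23–28 g) were housed five per cage. Rectal temperature (probe at 2 cm) was read at 15, 30 and 60 min after injection. The response was the maximum fall from basal temperature, analysed by ANOVA with Student–Newman–Keuls test.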

[8] = Neuroprotective activity in Wistar rat hippocampi primary neuronal cells assessed as protection against glutamate-induced cell death at 0.1 uM treated 30 min before glutamate challenge measured after 22 hrs by MTT assay; type: functional, Hippocampus, Primary neuron
Summary of the method: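 E18 fetal Wistar rat hippocampal neurons in neuron-enriched culture (Neurobasal, 2% B27, poly-L-lysine), used at 11 days in vitro. Compound added 30 min before 1 mM glutamate, exposure 22 h. Survival by MTT (mitochondrial dehydrogenase) read-out, reported as % protection.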

Row | SMILES | Activity [1] | Activity [2] | Activity (Rattus norvegicus [3]) | Activity (Rattus norvegicus [4]) | Activity (Rattus norvegicus [5]) | pEC50 [6] | Emax [7] | minimal effective dose (Mus musculus) | Activity [8]
1 | O=C1c2ccccc2S(=O)(=O)N1CCCCNC[C@H]1CCc2ccccc2O1 [REPINOTAN] | 31% | 78% | 377 mm3 | 271 mm3 | 106 mm3 |  |  |  | 
2 | O=C1c2ccccc2S(=O)(=O)N1CCCCNCC1CCc2ccccc2O1 (racemic) | 26% |  |  |  |  | 8.82 | 94.8% | 0.15 mg/kg | 16%
